mHtt clearance: mutant huntingtin protein clearance | HeLa Exon1htt(103Q)mCFP, aggregate imaging; zero = plate's median compound well | 0.42% of 47,000 active | inhibition, % at 1.5 µM | AID 853;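 active = inhibition of aggregate fluorescence above about 70%, also judged a hit by eye on the cell image, limit read from the data, passing the limit was not always enough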;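 also: cells exposed to compound for three days before fixation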
D1 mod: allosterically modulates the human D1 dopamine receptor; P21728; HEK293 D1, CRE-luciferase, dopamine EC30 potentiation; actives deviate in either direction; B-score at 10 µM; 5.9% of 58,000 active; AID 641;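 active = luminescence count or its row- and column-corrected plate score outside the 99.7% band of the plate's sample wells, on either side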
Target sequence (P21728 whole entry, looked up): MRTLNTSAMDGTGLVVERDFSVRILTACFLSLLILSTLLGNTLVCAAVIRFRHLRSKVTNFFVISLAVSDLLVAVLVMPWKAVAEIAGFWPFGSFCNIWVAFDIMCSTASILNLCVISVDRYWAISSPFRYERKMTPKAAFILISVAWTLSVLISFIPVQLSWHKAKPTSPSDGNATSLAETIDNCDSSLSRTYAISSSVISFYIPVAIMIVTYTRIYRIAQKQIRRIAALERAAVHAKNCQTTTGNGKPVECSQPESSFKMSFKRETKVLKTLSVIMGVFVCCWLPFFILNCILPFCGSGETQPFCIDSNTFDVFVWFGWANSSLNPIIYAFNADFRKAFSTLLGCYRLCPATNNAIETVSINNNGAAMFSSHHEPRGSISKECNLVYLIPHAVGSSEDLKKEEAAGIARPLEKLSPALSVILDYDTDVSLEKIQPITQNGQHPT
AP ELISA ortho: alternative pathway complement inhibition, orthogonal assay. Human serum alternative complement pathway, LPS-coated ELISA, C3 deposition; tested in compound mixtures. inhibition, % at 5 µM. 0.08% of 62,000 active. AID 1235;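 active = inhibition above 30% in each of the two pooled mixtures holding the compound, so the lower value exceeds 30%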;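 also: 0% = serum in Mg-EGTA without compound and 100% = EDTA serum blank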
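Assay system: human serum alternative complement pathway, C3 deposition on LPS-coated wells; Dosing: 5 µM per compound in ten-compound mixtures; Detection: Anti-C3 ELISA, OD 450 nm; Buffer or medium: Mg2+-EGTA GVB++ buffer containing human serum at 1:15 dilution; Timing: 1 h at 37 °C; Replication: two different pools per compound.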
M1 ag: activates the M1 muscarinic receptor. CHO-M1 cells, Fluo-4 calcium fluorescence, agonist mode; hits give high values. B-score at 10 µM. 3% of 64,000 active;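 active = fluorescence rise, raw or as B-score row- and column-corrected plate score, outside the 99.7% band of its plate's samples, either direction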
M1 antagonist: M1 muscarinic receptor (rat) antagonism; P08482; B-score at 10 µM; 3.4% of 64,000 active; CHO-M1 cells, Fluo-4 calcium, ACh EC80 antagonist mode; hits give low values;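 active = calcium fluorescence response, raw or row-and-column corrected B-score, differing from the plate sample mean either way at a set confidence level, mostly lower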
M1 antag conf: M1 muscarinic receptor (rat) antagonism, confirmed | CHO-M1 cells, Fluo-4 calcium, ACh EC80 antagonism; hits give low values | 43% of 1,700 active | AID 677 | calcium response (max-min fluorescence) at 10 µM | shares compounds with M1 antagonist;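 active = calcium response below the same-plate mean of wells given acetylcholine alone at its 80%-effect dose, minus 3 SD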;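 also: raw fluorescence intensity difference in arbitrary instrument units and not normalized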
mGluR4 antag: selectivity test for M1 antagonists: human mGluR4 receptor. shares compounds with M1 antagonist. CHO-mGluR4 calcium flux, Fluo-4 fluorescence, glutamate EC80; hits give low values. fluorescence response (max-min) at 10 µM. 0.9% of 1,700 active;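 active = fluorescence response below the plate's average for near-maximal glutamate wells, less 3 SD of those wells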;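 also: raw unnormalized fluorescence span taken in the window right after glutamate addition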
Numbers without * were called inactive; ? = inconclusive; . = not tested or not shown. Sampled rows, rich in hits. Any-hit rate of the full collection: about 9%.

SMILES	mHtt clearance	D1 mod	AP ELISA ortho	M1 ag	M1 antagonist	M1 antag conf	mGluR4 antag
CCn1cc(C(C)NC(=O)COc2ccc(Cl)cc2C)c(C)n1 (centres undefined)	.	0.58	2	0.014	0.013	.	.
CCOc1ccc2[nH]cc(C(=O)N3CCN(CC)CC3)c(=O)c2c1	-23	-0.14	-4	-1	0.27	.	.
CC1CCCN(C(=O)C2CCN(CC3CC=CCC3)CC2)C1 (centres undefined)	.	0.016	4	0.1	-0.54	.	.
CCCc1nc(SCc2ccccn2)c2c(=O)n(C)c(=O)n(C)c2n1	-16	.	3	-1.1	-1.4*	405*	204
Cc1c(Cl)cccc1NC(=O)c1cc(C2CC2)on1	.	0.25	26	-0.065	-0.077	.	.
COC(=O)c1[nH]c2ccc(Cl)cc2c1NC(=O)CN1CCc2cc(OC)c(OC)cc2C1	.	-0.012	9	0.047	0.14	.	.
C=CCNC(=O)CC(C)C(CCCCC)C(=O)O (centres undefined)	3	0.063	-8	-0.8	0.012	.	.
CCC1(C)Cc2c(sc3c2c(=O)n(C)c2nnc(SCCc4ccccc4)n32)CO1 (centres undefined)	.	0.21	5	-1	-3.1*	489*	244
CC1(C)NC(=O)N(CC(O)COc2cc3ccccc3cc2C(=O)N2CCCCC2)C1=O (centres undefined)	46	.	.	0.49	-3*	638	243
CN1CCc2c(c3ccccc3n2Cc2ccccc2)C1	45	.	-6	-0.61	-3.9*	231*	251
CC1CCN(CCc2nc3cc(NS(=O)(=O)c4ccc(F)cc4)ccc3n2C)CC1	-6	0.091	0	-0.1	-4*	405*	267
COc1ccc(CCNS(=O)(=O)c2cccc3nsnc23)cc1OC	-18	2.3	13	0.36	0.48	.	.
CCOC(=O)c1sc(-c2ccc(OC)cc2)cc1N	-98	0.44	14	-0.27	-0.066	.	.
Cn1c(C(=O)NCCCN2CCOCC2)cc2c(=O)n(C)c3ccccc3c21	-5	-0.3	16	-0.37	-0.34	.	.
C=CCn1c(=O)c(C(=O)Nc2ccccc2C(=O)OCC)c(O)c2ccccc21	.	-0.25	8	-0.16	-2.5*	623	247
CCc1nnc(NC(=O)C2CCCN2S(=O)(=O)c2ccc(F)cc2)s1 (centres undefined)	10	0.26	-4	0.28	0.51	.	.
O=C(CSc1nnc(CNC(=O)c2ccccc2F)o1)c1ccccc1	.	-0.78	13	-2	-3.2*	611	245
O=C(Cn1c(=O)oc2cc(S(=O)(=O)N3CCc4ccccc43)ccc21)NC1CCCC1	-152	0.015	6	0.06	-4.3*	503*	186
Cc1nn(C)cc1C1C2=C(CC(C)(C)CC2=O)OC2=C1C(=O)CC(C)(C)C2	.	-0.011	-4	0.06	-0.73	.	.
O=C(CSc1nnc2sc3ccccc3n12)NCc1ccc2c(c1)OCO2	.	-0.0052	13	0.2	0.37	.	.
N#Cc1cn(Cc2ccccc2)c2ccccc12	.	0.053	7	-0.64	-1.9*	582	239
Cc1ccc(Cn2nnc3c(=O)[nH]c(C4CCN(C(=O)Cc5cccs5)CC4)nc32)cc1	-10	-0.022	15	-0.061	-0.76	.	.
CCCc1cc(Nc2c(C)n(C)n(-c3ccccc3)c2=O)n2c(nc3ccccc32)c1C#N	.	.	.	0.29	-2.4*	482	237
CC1CCCN(C(C(=O)Nc2ccc3c(c2)OCO3)c2ccccc2)C1 (centres undefined)	.	-0.85	14	0.16	-5*	479*	253
COc1ccc(C(=O)c2coc3ccc(O)c(CN(C)C)c23)cc1	.	0.31	16	1	-0.44	.	.
SMILES	mHtt clearance	D1 mod	AP ELISA ortho	M1 ag	M1 antagonist	M1 antag conf	mGluR4 antag
Cc1csc(NC(=O)CSc2ncnc3c2cnn3-c2ccccc2Cl)n1	.	-2.1	0	3.9	-2.7*	501	184
CN(C)c1ccc(NC(=O)CN2CCN(CC(=O)Nc3ccc(F)cc3)CC2)cc1	.	0.54	17	-0.73	-4.6*	718	263
S=C(N=Nc1ccccc1)NNc1ccccc1	.	-0.34	6	1.8	2.7	.	.
O=c1[nH]c(=O)n(CCO)c2nnn(Cc3ccccc3)c12	19	.	-3	-1.3	-3.3*	579	244
CCN1CCN(c2ccc(NC(=O)c3ccc4c(c3)OCO4)cc2)CC1	34	.	17	0.068	-3*	398*	267
CCCCn1cnc2sc3c(c2c1=N)CCCC3	.	-0.92	2	-0.66	-2.5*	580	221
c1ccc(Nc2nc3ccccc3[nH]2)nc1	-20	-0.54	-7	0.044	0.26	.	.
COc1ccc2[nH]c(=O)c(CN(C)C(=O)COc3ccccc3)cc2c1	.	0.9	6	0.017	-9*	665	219
COc1ccc(-c2nnc(SCC(=O)c3[nH]c(C)c(C(C)=O)c3C)o2)cc1	-58	-1.7	20	-1	-1.1	.	.
Clc1ccc(CSC2=NCCCN2)cc1Cl	.	-0.6	16	0.1	-4*	355*	213
Clc1cc(Br)ccc1OCCn1ccnc1	-70	-0.33	23	0.84	-3.3*	442*	241
CCn1c2ccccc2c2nc3cc(OC)c(OC)cc3nc21	?	-0.011	14	1.5	-5.7*	462	154*
CCn1c(N2CCC(C)CC2)nc2c1c(=O)n(C)c(=O)n2C	-105	0.66	23	-0.26	0.043	.	.
CN(C)CCSc1nc(N)c2c3c(sc2n1)CN(C)CC3	.	-0.2	14	-0.37	-6.2*	545*	195
CCc1c(O)cc2n(c1=O)-c1ccc(Cl)cc1C2(C)C	1	.	.	.	.	.	.
C=CCN(c1ccccc1)S(=O)(=O)c1ccc2c(c1)oc(=O)n2C	-16	-0.3	8	-2	-1.9	.	.
Cc1sc2nc(CN3CCOCC3)nc(Oc3ccc(NC(=O)c4ccco4)cc3)c2c1C	-49	0.78	5	-0.25	-0.11	.	.
COC(=O)Nc1nnc(CCc2ccccc2)s1	.	-0.73	2	0.031	0.54	.	.
O=C(Nc1ccc(S(=O)(=O)N2CCCc3ccccc32)cc1)C1CCCO1 (centres undefined)	.	0.31	19	0.36	-9.7*	29*	208
COCCn1c(=N)c(C(=O)NCCc2ccc(OC)cc2)cc2c(=O)n3cccc(C)c3nc21	-60	-0.22	14	1.2	-4.4*	311*	208
CCCCOc1ccc(NC2=NC3(CCCCC3)N=C(N)N2)cc1	.	-3.2	.	-0.83	-2.3*	458	182
CCCCOC(=O)c1ccc(OC(=O)c2cccnc2)cc1	9	0.65	5	-0.09	-5.1*	620	266

Assay outcomes (PubChem)
